In general, GI50 refers to the concentration that inhibits growth by half. The term IC50 denotes the concentration needed to halve the response being measured. Low values mean higher potency, high ones lower potency.

The text below walks through data of ChEMBL document CHEMBL1136991, “Novel potent BRAF inhibitors: toward 1 nM compounds through optimization of the central phenyl ring” (J Med Chem, 2009).

Assay [1] can be described thus: Growth inhibition of human WM266.4 cells expressing BRAF V600E mutant after 5 days by SRB assay. Particulars: WM 266-4, 120 h. It is filed as functional. Summed up: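 WM266.4 human melanoma cells, which are driven by mutant BRAF, were assayed for proliferation by sulforhodamine B (SRB) staining; the value is a GI50.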
Assay [2] addresses T1, Serine/threonine-protein kinase B-raf (Homo sapiens, UniProt P15056, V600E). As to the kind of experiment: Inhibition of BRAF V600E mutant-mediated ERK phosphorylation in human WM266.4 cells. It counts as cell-based. The method, boiled down:
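Cellular pathway read-out: ERK phosphorylation (pERK) was measured in WM266.4 melanoma cells and reported as an IC50.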

The target in assay [3] is T1, Serine/threonine-protein kinase B-raf. Description: Inhibition of BRAF V600E mutant. Summed up: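 Purified, isolated V600E BRAF enzyme assayed in vitro; potency reported as IC50.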
The subject of the next assay is WM1361. Description: Growth inhibition of human WM1361 cells expressing NRAS mutant after 5 days by SRB assay. It counts as functional, cell-based. (In SRB staining, fixed cells bind dye roughly in proportion to their protein.)

Each structure is given as a SMILES string. Calls of active or inactive are those of the source. The calls are words filed in the database; no cut-off is given here.

T1 sequence (P15056 2-766 V600E limits assumed): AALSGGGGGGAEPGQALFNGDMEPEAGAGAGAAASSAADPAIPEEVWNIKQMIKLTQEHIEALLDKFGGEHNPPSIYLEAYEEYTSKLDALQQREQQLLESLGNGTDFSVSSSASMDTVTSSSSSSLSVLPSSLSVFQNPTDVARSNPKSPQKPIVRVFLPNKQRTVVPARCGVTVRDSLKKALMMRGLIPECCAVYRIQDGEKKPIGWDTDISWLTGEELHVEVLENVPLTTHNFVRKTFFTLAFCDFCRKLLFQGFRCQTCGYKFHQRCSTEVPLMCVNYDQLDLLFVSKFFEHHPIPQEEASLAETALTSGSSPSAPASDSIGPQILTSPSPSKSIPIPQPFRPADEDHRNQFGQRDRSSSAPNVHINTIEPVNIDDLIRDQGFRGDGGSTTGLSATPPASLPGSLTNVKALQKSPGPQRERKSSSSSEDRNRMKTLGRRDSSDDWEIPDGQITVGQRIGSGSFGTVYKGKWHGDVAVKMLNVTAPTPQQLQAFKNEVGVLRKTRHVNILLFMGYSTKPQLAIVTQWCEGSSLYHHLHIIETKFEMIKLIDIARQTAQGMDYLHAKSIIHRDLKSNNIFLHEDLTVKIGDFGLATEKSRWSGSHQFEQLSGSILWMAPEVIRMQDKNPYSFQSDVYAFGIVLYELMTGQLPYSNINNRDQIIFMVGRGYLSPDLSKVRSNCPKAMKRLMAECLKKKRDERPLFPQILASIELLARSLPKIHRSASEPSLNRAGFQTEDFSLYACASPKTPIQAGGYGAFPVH

With `CS(=O)(=O)c1cc(Oc2ccnc3[nH]c(=O)[nH]c23)ccc1NC(=O)Nc1ccc(Cl)c(C(F)(F)F)c1`, in assay [1], halving of growth (GI50) required 11900 nM. Further, the IC50 in assay [2] was determined as 11000 nM; in assay [3] it was 90 nM.
For `O=C(Nc1ccc(Cl)c(C(F)(F)F)c1)Nc1ccc(Oc2ccnc3[nH]c(=O)[nH]c23)cc1-c1ccccc1`, growth in assay [1] was halved (GI50) at 5100 nM. Also, the IC50 in assay [2] is above 100000 nM; in assay [3] it was 6500 nM.
In the same order, the values of `Cn1c(=O)[nH]c2nccc(Oc3ccc(NC(=O)c4cccc(SC(F)(F)F)c4)c4ccccc34)c21` are 7600 nM, 18400 nM and 4600 nM.
On to `CSc1cc(Oc2ccnc3[nH]c(=O)[nH]c23)ccc1NC(=O)Nc1ccc(Cl)c(C(F)(F)F)c1`, for which halving of growth in assay [1] (GI50) required 470 nM. The IC50 in assay [2] was determined as 610 nM; in assay [3], 1 nM.
In assay [1], `Cn1c(=O)[nH]c2nccc(Oc3ccc(NC(=O)Nc4cccc(C(C)(C)C)c4)c4ccccc34)c21` yielded a GI50 of 1130 nM. In addition, the IC50 in assay [2] came to 1060 nM; in assay [3], 37 nM.
The matching figures for `O=C(Cc1cccc(OC(F)(F)F)c1)Nc1ccc(Oc2ccnc3[nH]c(=O)[nH]c23)c2ccccc12`: 3100 nM, above 100000 nM and above 10000 nM.
In the same order, the values of `Cn1c(=O)[nH]c2nccc(Oc3ccc(NC(=O)Nc4cccc(SC(F)(F)F)c4)c4ccccc34)c21` are 1200 nM, 1460 nM and 24 nM.
Molecule `O=C(Nc1cc(C(F)(F)F)ccc1N1CCOCC1)Nc1ccc(Oc2ccnc3[nH]c(=O)[nH]c23)c2ccccc12` showed a GI50 in assay [1] of 291 nM. For the same molecule, the IC50 in assay [2] was found to be 346 nM; in assay [3], 14 nM.
The matching figures for `COc1cc(NC(=O)Nc2cccc(C(F)(F)F)c2)ccc1Oc1ccnc2[nH]c(=O)[nH]c12`: above 100000 nM, 29400 nM and 16 nM.
The molecule `Cn1c(=O)[nH]c2nccc(Oc3ccc(NC(=O)c4cccc(OC(F)(F)F)c4)c4ccccc34)c21` showed a GI50 in assay [1] of 12000 nM. The IC50 in assay [2] was 31000 nM; in assay [3], 5200 nM.
In the same order, the values of `O=C(Nc1cccc(F)c1)Nc1ccc(Oc2ccnc3[nH]c(=O)[nH]c23)c2ccccc12` are 290 nM, 214 nM and 37 nM.
In the same order, the values of `Cn1c(=O)[nH]c2nccc(Oc3ccc(NC(=O)Nc4ccc(Cl)c(C(F)(F)F)c4)c4ccccc34)c21` are 1040 nM, 770 nM and 23 nM.
In the same order, the values of `Cn1c(=O)[nH]c2c(Oc3ccc(NC(=O)Nc4ccc(Cl)c(C(F)(F)F)c4)c4ccccc34)ccnc21` are 2300 nM, 3140 nM and 156 nM.
The molecule `O=C(Nc1ccc(Oc2ccnc3[nH]c(=O)[nH]c23)cc1F)Nc1cc(C(F)(F)F)ccc1F` displayed a GI50 in assay [1] of 1150 nM. Moreover, the IC50 was 1290 nM in assay [2] and 7 nM in assay [3].
In turn, `O=C(Nc1cccc(C(F)(F)F)c1)Nc1ccc(Oc2ccnc3[nH]c(=O)[nH]c23)c2ccccc12` had a concentration for 50% growth inhibition (GI50) in assay [1] of 320 nM. Moreover, the concentration for half-maximal inhibition (IC50) in assay [2] came out at 1910 nM; in assay [3], 6 nM.
With `Cc1c(NC(=O)Nc2ccc(Cl)c(C(F)(F)F)c2)ccc(Oc2ccnc3[nH]c(=O)[nH]c23)c1C`, the GI50 in assay [1] was 2000 nM. Besides, the IC50 was 3900 nM in assay [2] and 56 nM in assay [3].
Turning to `O=C(Cc1cccc(C(F)(F)F)c1)Nc1ccc(Oc2ccnc3[nH]c(=O)[nH]c23)c2ccccc12`, the results for the IC50 in assay [2] and in assay [3] were above 100000 nM and above 10000 nM, respectively.
`Cn1c(=O)[nH]c2nccc(Oc3ccc(NC(=O)Nc4cccc(C(F)(F)F)c4)c4ccccc34)c21`: in assay [1], growth was halved (GI50) at 810 nM. The IC50 in assay [2] came out at 600 nM; in assay [3], 10 nM.
The molecule `O=C(Nc1cccc(SC(F)(F)F)c1)Nc1ccc(Oc2ccnc3[nH]c(=O)[nH]c23)cc1F` returned a GI50 in assay [1] of 1190 nM. The values for the IC50 in assay [2] and in assay [3] were 4150 nM and 7 nM, respectively.
Take `O=C(Nc1cccc(C(F)(F)F)c1)Nc1ccc(Oc2ccnc3[nH]c(=O)[nH]c23)cc1F`: the GI50 in assay [1] came out at 1610 nM. Further, the results for the 50% inhibitory concentration (IC50) in assay [2] and in assay [3] were 3450 nM and 12 nM, respectively.
The matching figures for `Cn1c(=O)[nH]c2nccc(Oc3ccc(NC(=O)Nc4ccc(Cl)c(C(F)(F)F)c4)c(F)c3)c21`: 100000 nM, 21000 nM and 10 nM.
The matching figures for `O=C(Nc1ccc(Cl)c(C(F)(F)F)c1)Nc1ccc(Oc2ccnc3[nH]c(=O)[nH]c23)cc1C(F)(F)F`: 930 nM, 3580 nM and 22 nM.
In assay [1], `CSc1cc(Oc2ccnc3[nH]c(=O)[nH]c23)ccc1NC(=O)Nc1cc(C(F)(F)F)ccc1F` yielded a GI50 of 2600 nM. The IC50 worked out at 3060 nM in assay [2] and 12 nM in assay [3].
Consider `O=C(Nc1ccc(Cl)c(C(F)(F)F)c1)Nc1ccc(Oc2ccnc3[nH]c(=O)[nH]c23)cc1Cl`, for which the GI50 in assay [1] turned out to be 2000 nM. Besides, the IC50 in assay [2] is 1330 nM; in assay [3], 23 nM.
In assay [1], `O=C(Nc1ccc(Oc2ccnc3[nH]c(=O)[nH]c23)cc1)Nc1ccc(Cl)c(C(F)(F)F)c1` yielded a GI50 of 4200 nM. The molecule also had an IC50 in assay [2] of 2390 nM.
As for `Cn1c(=O)[nH]c2c(Oc3ccc(NC(=O)Nc4cccc(C(C)(C)C)c4)c4ccccc34)ccnc21`, the GI50 in assay [1] was above 100000 nM. In addition, the IC50 in assay [2] amounted to 46000 nM; in assay [3] it was 430 nM.
In assay [1], `O=C(Nc1ccc(Cl)c(C(F)(F)F)c1)Nc1ccc(Oc2ccnc3[nH]c(=O)[nH]c23)cc1F` came in with a GI50 of 1530 nM. Further, the IC50 in assay [2] is 2170 nM; in assay [3], 8 nM.
Take `CNC(=O)c1cc(Oc2ccc(NC(=O)Nc3ccc(Cl)c(C(F)(F)F)c3)cc2)ccn1`: the outcome with WM1361 was inactive.
In turn, `Cc1cc(NC(=O)Nc2ccc(Cl)c(C(F)(F)F)c2)ccc1Oc1ccnc2[nH]c(=O)[nH]c12` showed a GI50 in assay [1] of 1790 nM. The IC50 was found to be 59000 nM in assay [2] and 23 nM in assay [3].
For the molecule `O=C(Nc1ccc(Oc2ccnc3[nH]c(=O)[nH]c23)c(F)c1)Nc1ccc(Cl)c(C(F)(F)F)c1`, the IC50 in assay [2] came to 34000 nM; in assay [3], 47 nM.
`COc1cc(NC(=O)Nc2ccc(Cl)c(C(F)(F)F)c2)ccc1Oc1ccnc2[nH]c(=O)[nH]c12` had a GI50 in assay [1] of 6200 nM. For the same molecule, the results for the IC50 in assay [2] and in assay [3] were 5500 nM and 25 nM, respectively.
`CN(C)c1cc(Oc2ccnc3[nH]c(=O)[nH]c23)ccc1NC(=O)Nc1ccc(Cl)c(C(F)(F)F)c1` gave a GI50 in assay [1] of 5340 nM. The IC50 in assay [2] was 20700 nM; in assay [3], 10000 nM.
`O=C(Nc1ccc(F)c(F)c1)Nc1ccc(Oc2ccnc3[nH]c(=O)[nH]c23)c2ccccc12` had a GI50 in assay [1] of 5500 nM. Further, the IC50 is above 100000 nM in assay [2] and 220 nM in assay [3].
Turning to `Cc1cc(Oc2ccnc3[nH]c(=O)[nH]c23)ccc1NC(=O)Nc1ccc(Cl)c(C(F)(F)F)c1`, halving of growth in assay [1] (GI50) required 5900 nM. The IC50 worked out at 4720 nM in assay [2] and 37 nM in assay [3].
The matching figures for `Cn1c(=O)[nH]c2c(Oc3ccc(NC(=O)Nc4cc(C(F)(F)F)ccc4F)c4ccccc34)ccnc21`: 730 nM, 2000 nM and 167 nM.
For the molecule `O=C(Nc1ccc(Cl)c(C(F)(F)F)c1)Nc1ccc(Oc2ccnc3[nH]c(=O)[nH]c23)c2ccccc12`, in assay [1], the concentration for 50% growth inhibition (GI50) worked out at 470 nM. In addition, the IC50 in assay [2] stood at 559 nM; in assay [3], 30 nM.
In the case of `COc1cc(Oc2ccnc3[nH]c(=O)[nH]c23)ccc1NC(=O)Nc1ccc(Cl)c(C(F)(F)F)c1`, the figures for the IC50 in assay [2] and in assay [3] were above 100000 nM and 106 nM, respectively.
`Cn1c(=O)[nH]c2nccc(Oc3ccc(NC(=O)Nc4cc(C(F)(F)F)ccc4F)c4ccccc34)c21` yielded a GI50 in assay [1] of 490 nM. Moreover, the figures for the IC50 in assay [2] and in assay [3] were 810 nM and 17 nM, respectively.
